# Measurements published in ChEMBL document CHEMBL1151772, “Discovery of multitarget inhibitors by combining molecular docking with common pharmacophore matching” (J Med Chem, 2008).
# What was measured:
# [1] = molecular target: T1, Leukotriene A-4 hydrolase (Homo sapiens, UniProt P09960); assay: Inhibition of aminopeptidase activity of human leukotriene A4 hydrolase assessed as para-nitroanilide release by spectrophotometry
# T1 sequence (P09960 whole entry): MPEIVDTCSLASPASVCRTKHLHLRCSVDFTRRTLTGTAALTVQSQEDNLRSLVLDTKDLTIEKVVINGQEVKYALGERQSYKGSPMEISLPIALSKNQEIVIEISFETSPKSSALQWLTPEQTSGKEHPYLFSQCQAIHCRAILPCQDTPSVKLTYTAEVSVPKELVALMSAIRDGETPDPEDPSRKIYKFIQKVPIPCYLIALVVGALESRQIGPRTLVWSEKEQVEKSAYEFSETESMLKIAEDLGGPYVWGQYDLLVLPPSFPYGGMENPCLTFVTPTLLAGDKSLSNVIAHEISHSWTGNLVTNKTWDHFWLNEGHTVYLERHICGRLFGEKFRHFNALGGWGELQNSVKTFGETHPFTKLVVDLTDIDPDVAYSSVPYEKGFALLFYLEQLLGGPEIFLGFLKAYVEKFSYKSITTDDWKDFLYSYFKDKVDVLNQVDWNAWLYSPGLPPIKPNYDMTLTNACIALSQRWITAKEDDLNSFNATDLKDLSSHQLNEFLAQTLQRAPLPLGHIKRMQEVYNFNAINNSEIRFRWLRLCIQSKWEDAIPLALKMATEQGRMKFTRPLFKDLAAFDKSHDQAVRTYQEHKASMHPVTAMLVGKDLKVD
# Summary of the method: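 Enzyme (1-20 µg) in 50 mM Tris-HCl pH 8.0 with 100 mM NaCl at 37 °C; inhibitor preincubated 2 min; 5% v/v DMSO final. Started with 0.125 mM Ala-p-nitroanilide; p-NA formation followed at 405 nm for 15 min, quantified against p-NA standard curve. IC50 from initial rates across inhibitor concentrations via V0/V = 1 + [I]/IC50; three separate experiments.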
# [2] = molecular target: T1, Leukotriene A-4 hydrolase; assay: Inhibition of epoxide hydrolase activity of human leukotriene A4 hydrolase assessed as LTB4 level by ELISA
# Summary of the method: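 LTA4 prepared by hydrolysing LTA4 methyl ester in cold acetone/NaOH under nitrogen. Enzyme (300 ng) preincubated with compound 15 min at 37 °C in 10 mM sodium phosphate pH 7.4, 4 mg/mL BSA, 5% DMSO. Reaction started with LTA4 (150 nM final), 10 min at 37 °C, stopped by dilution into buffer; LTB4 measured by ELISA. Three separate experiments.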
# [3] = molecular target: T2, Phospholipase A2, membrane associated (Homo sapiens, UniProt P14555); assay: Inhibition of human nonpancreatic secretory phospholipase A2
# T2 sequence (P14555 whole entry): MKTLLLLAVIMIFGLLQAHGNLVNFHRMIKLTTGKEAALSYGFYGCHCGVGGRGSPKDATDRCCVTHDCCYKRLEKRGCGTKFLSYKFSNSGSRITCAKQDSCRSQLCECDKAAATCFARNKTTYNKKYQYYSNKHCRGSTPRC
# Summary of the method: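 Inhibitor preincubated with substrate 10 min at 25 °C. Enzyme added to start; ex 377/em 470 nm read kinetically for 20 min. IC50 from initial rates via V0/V = 1 + [I]/IC50; three separate experiments.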
SMILES,IC50 [1],IC50 [2],IC50 [3]
NCCc1c[nH]c2c(OCc3ccccc3)cccc12,12.5 µM,217 µM,52.5 µM
NC(Cc1c[nH]c2ccc(OCc3ccccc3)cc12)C(=O)O (stereo not given),17.3 µM,231 µM,42.1 µM
O=C(C[n+]1ccc(Cc2ccc([N+](=O)[O-])cc2)cc1)c1ccccc1,23.4 µM,386 µM,43.7 µM
NCCOc1ccc(Oc2ccccc2)cc1,,,7.3 µM
